# Measurements taken from PubChem BioAssay AID588768 (The Scripps Research Institute Molecular Screening Center, 2011).
# Active and inactive are the calls of the source.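 Rule for the calls: active = cytotoxic, with CC50, the dose killing half the cells, at or below 5 µM in either medium; inactive = CC50 above 5 µM in every panel.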
# Assay: cytotoxicity in HEK293T cells, dose response, cytotoxicity control for pPAFAH inhibitor project, cell-based, WST-1 absorbance, serum-free and serum media, powder (AID 588768)
# Conditions: HEK293T viability
# Procedure, shortened: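 Test system: HEK 293T cells; Medium: DMEM with or without 10% FCS; Compound: 7-point 1:5 series up to 50 µM; Timing: 48 h exposure at 37 °C; Measured by: WST-1 colorimetric absorbance; Control set: no-compound cells high, no-cell wells low.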
Structure (SMILES),CC50 (with 10% FCS),CC50 (without serum)
Cc1cc(N2CCN(C(=O)Oc3ccc(-c4ccccc4)cn3)CC2)c2ccccc2n1,35 µM (inactive),6.7 µM (inactive)
Cc1cc(N2CCN(C(=O)Oc3ccc([N+](=O)[O-])cc3)CC2)c2ccccc2n1,13 µM (inactive),0.061 µM
Cc1cc(N2CCN(C(=O)Oc3ccc(-c4ccccc4)cc3)CC2)c2ccccc2n1,12 µM (inactive),1.8 µM
